Compound activity (PubChem)
ASAP1 inh: ASAP1 ArfGAP inhibition; ASAP1-stimulated ARF1 GTP hydrolysis, GDP FP detection; inhibition, % at 16.5 µM; 360,000 tested, 0.19% active; in the data active = inhibition above about 25%
Target sequence (Q9ULH1 325-724 limits assumed): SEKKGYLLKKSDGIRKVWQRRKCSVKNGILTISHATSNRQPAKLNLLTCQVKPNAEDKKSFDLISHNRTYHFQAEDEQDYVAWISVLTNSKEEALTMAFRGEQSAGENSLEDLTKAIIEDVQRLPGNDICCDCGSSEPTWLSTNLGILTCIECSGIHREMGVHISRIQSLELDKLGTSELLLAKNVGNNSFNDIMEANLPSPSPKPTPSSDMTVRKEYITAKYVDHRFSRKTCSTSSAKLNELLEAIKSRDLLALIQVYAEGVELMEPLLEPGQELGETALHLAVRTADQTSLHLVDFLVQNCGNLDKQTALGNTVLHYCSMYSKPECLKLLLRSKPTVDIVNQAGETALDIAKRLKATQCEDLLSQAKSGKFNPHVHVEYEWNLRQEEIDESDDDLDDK
ARFGAP1 inh: inhibits rat ARF GTPase activating protein 1 | Q62848 | Arfgap1-stimulated ARF1 GTP hydrolysis, GDP FP detection | inhibition, % at 16.5 µM | 360,000 tested, 0.26% active;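 active = inhibition above a per-plate limit, mean inhibition of low control wells plus 3 SD, cut at about 25% in these data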
Target sequence (Q62848 1-136 limits assumed): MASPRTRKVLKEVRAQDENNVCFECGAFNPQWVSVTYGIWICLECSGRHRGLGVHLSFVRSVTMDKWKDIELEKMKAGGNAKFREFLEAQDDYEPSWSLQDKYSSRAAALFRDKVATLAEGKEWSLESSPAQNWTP
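Assay system: Rat Arfgap1 GAP domain (His6, aa 1-136), purified enzyme | Buffer or medium: HEPES 25 mM pH 7.5, NaCl 150 mM, MgCl2, DTT | Schedule: GTP hydrolysis reaction 2 h at 25 °C | Signal: FP of antibody-bound GDP Alexa 633 tracer, ex 620/em 688 nm | Measure: Percent inhibition of Arfgap1-stimulated GTP hydrolysis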
PAFAH1B2 FP inh: PAFAH1B2 (human) inhibition. P68402. recombinant PAFAH1B2, FP-rhodamine activity probe, fluorescence polarization. inhibition, % at 3.39 µM. 340,000 tested, 1.2% active. AID 492953;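 active = inhibition above the mean of all tested compounds plus 3 SD, cut at about 24% in these data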
PAFAH1B3 inh: PAFAH1B3 (human) inhibition; recombinant PAFAH1B3, FP-rhodamine probe, fluorescence polarization; 340,000 tested, 0.28% active; AID 492972; inhibition, % at 3.39 µM;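 active = inhibition above the screen-wide average of all tested compounds plus 3 SD, cut at about 25% in these data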
PAFAH2 FP inh: PAFAH2 (human) inhibition | recombinant PAFAH2, FP-rhodamine activity probe, fluorescence polarization | Q99487 | inhibition, % at 3.39 µM | AID 492956 | 340,000 tested, 0.99% active;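 active = inhibition above the mean over all tested compounds plus 3 SD, cut at about 30% in these data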;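 note: inhibitors block probe labeling of enzyme so polarization drops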
pPAFAH FP inh: inhibitors of human plasma PAF acetylhydrolase (pPAFAH) | inhibition, % at 3.39 µM | AID 463082 | Q13093 | recombinant pPAFAH, FP-rhodamine probe fluorescence polarization | 330,000 tested, 1.5% active;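 active = inhibition above the mean inhibition across the screen plus 3 SD, cut at about 25% in these data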;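 note: inhibitors block binding of the rhodamine activity-based probe so polarization drops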
ARFGAP1 confirm: confirmation of rat ARFGAP1 inhibitors | ARFGAP1-stimulated ARF1 GTP hydrolysis, GDP tracer FP | 890 tested, 30% active | AID 651608 | inhibition, % at 16.5 µM | shares compounds with ARFGAP1 inh;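 active = average inhibition over triplicates above the hit cutoff set in the earlier primary screen, cut at about 25% in these data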
Numbers stand for hits; . = inactive; / = no result given. Most compounds without a hit are left out; they make up all but 2.7% or so of the library.

SMILES | ASAP1 inh | ARFGAP1 inh | PAFAH1B2 FP inh | PAFAH1B3 inh | PAFAH2 FP inh | pPAFAH FP inh | ARFGAP1 confirm
CCOc1ccc(CNC(=O)Cn2nc(C)c3c(C)n(-c4ccc(C)cc4)nc3c2=O)cc1 | . | 34 | . | . | . | . | .
Cc1nn(C)c(Cl)c1/C=N/OC(=O)c1ccccc1 | . | 31.8 | . | . | . | . | .
COc1cc(/C=N/Nc2ccc(C(F)(F)F)cn2)ccc1O | . | 29 | . | . | . | . | .
C[C@H](O)[C@@H]1C(=O)N2CCc3c([nH]c4cccc(-c5ccccc5)c34)[C@@H]2C[C@@H]1N(C)C(=O)OCc1ccccc1 | . | . | / | / | / | / | /
CN(C)CCNC(=O)c1cccc(-c2cnc3c(NC=O)cc(-c4cccc(F)c4)cn23)c1 | . | . | / | / | / | / | /
CCCOc1ccc(C(=O)N/N=C/c2c[nH]c3ccc(Br)cc23)cc1 | . | 25 | . | . | . | 27 | .
CC(C)(C)c1ccc(OCC(=O)O)cc1 | . | . | . | . | . | . | /
Cc1ccc(-n2nc3c(=O)n(CC(=O)NCc4ccccn4)nc(C)c3c2C)cc1 | . | . | . | . | . | . | /
Cc1ccc(C)c(N2C(=N)S/C(=C\c3ccc(-c4ccccc4C(=O)O)o3)C2=O)c1 | . | . | . | . | . | . | /
Cc1ccc2[nH]c3c(N4CCN(Cc5ccc6c(c5)OCO6)CC4)ncnc3c2c1 | . | . | / | / | / | / | /
Cc1cc2oc(=O)cc(CN(C)Cc3cccc(F)c3)c2cc1C | . | . | . | . | . | . | /
CCc1ccc(OCC(=O)N(Cc2cccs2)C2CCS(=O)(=O)C2)cc1 (stereo not drawn) | . | . | . | . | . | . | /
COC(=O)[C@]12C[C@H](CC(=O)NCc3cccc(C(F)(F)F)c3)C(=O)N(Cc3ccccc3)C1=C[C@H](C1CCCC1)O[C@@H]2C | . | . | / | / | / | / | /
COC(=O)[C@H](Cc1ccccc1)NC(=O)NCc1ccc(C)cc1 | . | . | / | / | / | . | /
C=C1CCC2[C@](C)(CO[C@@H]3O[C@H](CO)[C@@H](O)[C@H](O)[C@H]3O)CCC[C@@]2(C)[C@@H]1CCC1=CCOC1=O (stereo partly drawn) | . | . | . | . | . | . | /
CNS(=O)(=O)c1cccc(C(=O)NCC(c2cccs2)N2CCOCC2)c1 (stereo not drawn) | . | 26 | . | . | . | . | .
Cc1ccc(C(=O)N[C@@H](C)CN2C3=NC[C@H](C(C)C)N3C[C@H]2Cc2ccc(O)cc2)cc1Br | . | 26 | . | . | . | . | .
CCOC(=O)C1CCCN(CCC(=O)Nc2ccccc2C)C1 (stereo not drawn) | . | 26 | . | . | . | . | .
CC1CCCN(C(=O)Cn2nnc(-c3cccnc3)n2)C1 (stereo not drawn) | . | 26 | . | . | . | . | .
Cc1cc(NS(=O)(=O)c2ccc(NC(=S)NC(=O)c3cccc(S(=O)(=O)N(C)C)c3)cc2)no1 | . | 29.4 | . | . | . | . | 38.1
CCCCc1c(-c2ccccc2OC)ncn1Cc1c(Cl)cccc1Cl | . | . | / | / | / | / | /
COC(=O)c1cc(S(=O)(=O)N2CCC(C)CC2)ccc1F | . | . | . | . | . | . | /
COc1ccc(-n2c(SCC(=O)Nc3nccs3)nc3sc4c(c3c2=O)CCN(C)C4)cc1 | . | 25 | . | . | . | . | 27
CCN1C(=O)N(CC)C(O)(c2ccccc2)C1(O)c1ccccc1 (stereo not drawn) | . | . | . | . | . | . | /
COC(=O)C1=C(C)OC(N)=C(C#N)C1C1CCCCC1 (stereo not drawn) | . | 26 | . | . | . | . | .
SMILES | ASAP1 inh | ARFGAP1 inh | PAFAH1B2 FP inh | PAFAH1B3 inh | PAFAH2 FP inh | pPAFAH FP inh | ARFGAP1 confirm
Cc1ccc(C2C(C#N)=C(N)Oc3cc4c(cc32)OCO4)cc1 (stereo not drawn) | . | 25.4 | . | . | . | . | .
CCNc1nc(-c2sc(NC(=O)C(C)(C)C)nc2C)c(-n2cc(-c3ccccc3)nn2)s1 | . | 31.9 | / | / | / | / | .
Cc1cnc2nc(-c3ccccc3)ccc2c1 | . | 25.9 | / | / | / | / | .
CCN=c1scc(-c2ccco2)n1/N=C/c1ccc(O)cc1 | . | . | . | . | . | . | /
CCCN1CCCCC(NC(=O)c2ccc(Cl)cc2Cl)C1=O (stereo not drawn) | . | . | / | / | / | / | /
CCOC(=O)c1cc2c(=Cc3ccc(N(C)C)cc3)c3ccccc3n2[n+]1C | . | 29 | . | . | . | / | .
COc1ccc(C(=O)Nc2cccc(-c3ccc(N4CCOCC4)nn3)c2)cc1OC | . | 29 | . | . | . | . | .
COc1ccc(CN(C)C(=O)Cn2cnc(C(=O)Nc3ccc(C)c(C)c3)n2)cc1OC | . | 29 | . | . | . | . | .
COCCN=c1scc(-c2ccccc2)n1/N=C/c1c[nH]c2ccccc12 | . | . | . | . | . | . | /
C=CCn1c2ccccc2c2nnc(SCCCn3c(=O)[nH]c4ccccc43)nc21 | . | 40.1 | . | . | . | / | .
O/N=C\c1ccc2noc(-c3ccc(Cl)cc3)c2c1 | . | 24.9 | . | . | . | . | 28.8
O=C(NCc1ccco1)Nc1nnc([C@H]2C[C@H](O)[C@@H](CO)O2)s1 | . | . | / | / | / | / | /
O=C(NCCS(=O)(=O)c1ccc(Br)cc1)c1ccccc1 | . | . | . | . | . | . | /
CC(NC(=O)COC(=O)C12CC3CC(CC(O)(C3)C1)C2)c1ccccc1 (stereo not drawn) | . | . | . | . | . | . | /
O=C(N/N=C/c1sc(=O)n(Cc2ccc(Br)cc2)c1Cl)c1ccco1 | . | 39 | . | . | . | . | 54
O=C1NC(=O)C2(CCCc3ccc(N(CCO)CCO)cc32)N1 (stereo not drawn) | . | . | / | / | / | / | /
CN(C)CCCNc1nc2cc(-c3cnn(Cc4ccccc4)c3)sc2c(=O)n1C | . | . | / | / | / | / | /
CCCCN(CC)CCNC(=O)c1cc2c(=O)[nH]c3ccc(C)cc3c2s1 | . | 29 | . | . | . | . | .
O=C(CSc1nc2ccccc2c(=O)[nH]1)c1ccc(O)cc1O | . | . | . | . | . | / | /
CCCCN1CC(COCc2ccccc2)Oc2cccc(Oc3ccc(SC)c(C)c3)c2S1(=O)=O (stereo not drawn) | . | . | / | / | / | / | /
COc1ccc(C(=O)N/C(=C\c2ccccc2)C(=O)NCc2cccnc2)cc1 | . | 25 | . | . | . | . | .
Cc1ccc(S(=O)(=O)NCC2CCN(C(=O)C(=O)c3cccs3)CC2)cc1 | . | . | / | / | / | / | /
COc1cccc(C(=O)N[C@H](C(=O)N2CCC[C@H]2C(=O)NC2CCCC2)c2ccccc2)c1 | . | . | / | / | / | / | /
